Results taken from ChEMBL document CHEMBL4428062, “Human Toll-like Receptor (TLR) 8-Specific Agonistic Activity in Substituted Pyrimidine-2,4-diamines” (J Med Chem, 2016).
Calls of active or inactive are those of the source. The calls are words filed in the database; no cut-off is given here.

Columns and labels:
[1] = target: Toll-like receptor 3 (Homo sapiens) (UniProt O15455); experiment: Agonist activity at human TLR3 expressed in HEK293 cells assessed as induction of NF-kappaB activity by secreted alkaline phosphatase reporter gene assay; assay type: cell-based
Summary of the method: (§1)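 HEK293 reporter lines stably co-transfected with the respective human TLR and an NF-κB/AP-1-driven secreted alkaline phosphatase gene, kept in selection medium. About 10^5 cells/ml were incubated with graded concentrations of stimuli. Supernatant sAP was read spectrophotometrically at 620 nm using a chromogenic substrate in detection medium. EC50 was taken as the arithmetic mean of quadruplicate samples.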

[2] = target: T1, Toll-like receptor 7 (Homo sapiens) (UniProt Q9NYK1); experiment: Agonist activity at human TLR7 expressed in HEK293 cells assessed as induction of NF-kappaB activity by secreted alkaline phosphatase reporter gene assay; assay type: cell-based; summary of the method: as §1
T1 sequence (whole entry): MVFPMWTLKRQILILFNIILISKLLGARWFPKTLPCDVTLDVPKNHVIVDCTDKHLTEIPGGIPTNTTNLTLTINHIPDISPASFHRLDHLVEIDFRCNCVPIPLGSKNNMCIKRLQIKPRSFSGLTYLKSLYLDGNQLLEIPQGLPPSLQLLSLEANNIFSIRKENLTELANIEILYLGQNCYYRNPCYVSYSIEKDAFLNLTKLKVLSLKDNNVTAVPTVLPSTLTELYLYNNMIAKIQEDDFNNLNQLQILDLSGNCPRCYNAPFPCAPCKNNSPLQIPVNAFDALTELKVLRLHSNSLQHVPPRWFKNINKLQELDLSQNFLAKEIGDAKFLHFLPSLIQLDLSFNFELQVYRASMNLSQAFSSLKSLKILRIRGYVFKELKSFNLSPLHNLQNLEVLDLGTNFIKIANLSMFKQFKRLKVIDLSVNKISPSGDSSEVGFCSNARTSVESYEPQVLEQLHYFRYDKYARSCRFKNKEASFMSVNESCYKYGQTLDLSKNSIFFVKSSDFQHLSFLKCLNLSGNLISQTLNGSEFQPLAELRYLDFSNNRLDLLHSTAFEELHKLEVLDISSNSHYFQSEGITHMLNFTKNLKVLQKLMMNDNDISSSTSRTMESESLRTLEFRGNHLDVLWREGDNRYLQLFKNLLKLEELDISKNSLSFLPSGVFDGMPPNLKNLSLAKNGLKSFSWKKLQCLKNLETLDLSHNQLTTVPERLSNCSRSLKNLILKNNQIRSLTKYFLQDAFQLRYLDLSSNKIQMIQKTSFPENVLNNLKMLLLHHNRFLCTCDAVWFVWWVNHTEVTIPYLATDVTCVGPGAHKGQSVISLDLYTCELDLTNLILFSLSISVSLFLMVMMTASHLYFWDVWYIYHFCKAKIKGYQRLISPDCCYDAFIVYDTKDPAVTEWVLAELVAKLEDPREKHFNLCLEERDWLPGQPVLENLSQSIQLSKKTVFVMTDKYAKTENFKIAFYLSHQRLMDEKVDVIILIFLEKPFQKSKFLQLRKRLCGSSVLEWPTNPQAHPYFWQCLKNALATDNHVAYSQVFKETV

[3] = target: T2, Toll-like receptor 8 (Homo sapiens) (UniProt Q9NR97); experiment: Agonist activity at TLR8 in human PBMC assessed as Th1-biased stimulatory activity measured as IFNgamma release after 16 hrs by immunoassay
T2 sequence (whole entry): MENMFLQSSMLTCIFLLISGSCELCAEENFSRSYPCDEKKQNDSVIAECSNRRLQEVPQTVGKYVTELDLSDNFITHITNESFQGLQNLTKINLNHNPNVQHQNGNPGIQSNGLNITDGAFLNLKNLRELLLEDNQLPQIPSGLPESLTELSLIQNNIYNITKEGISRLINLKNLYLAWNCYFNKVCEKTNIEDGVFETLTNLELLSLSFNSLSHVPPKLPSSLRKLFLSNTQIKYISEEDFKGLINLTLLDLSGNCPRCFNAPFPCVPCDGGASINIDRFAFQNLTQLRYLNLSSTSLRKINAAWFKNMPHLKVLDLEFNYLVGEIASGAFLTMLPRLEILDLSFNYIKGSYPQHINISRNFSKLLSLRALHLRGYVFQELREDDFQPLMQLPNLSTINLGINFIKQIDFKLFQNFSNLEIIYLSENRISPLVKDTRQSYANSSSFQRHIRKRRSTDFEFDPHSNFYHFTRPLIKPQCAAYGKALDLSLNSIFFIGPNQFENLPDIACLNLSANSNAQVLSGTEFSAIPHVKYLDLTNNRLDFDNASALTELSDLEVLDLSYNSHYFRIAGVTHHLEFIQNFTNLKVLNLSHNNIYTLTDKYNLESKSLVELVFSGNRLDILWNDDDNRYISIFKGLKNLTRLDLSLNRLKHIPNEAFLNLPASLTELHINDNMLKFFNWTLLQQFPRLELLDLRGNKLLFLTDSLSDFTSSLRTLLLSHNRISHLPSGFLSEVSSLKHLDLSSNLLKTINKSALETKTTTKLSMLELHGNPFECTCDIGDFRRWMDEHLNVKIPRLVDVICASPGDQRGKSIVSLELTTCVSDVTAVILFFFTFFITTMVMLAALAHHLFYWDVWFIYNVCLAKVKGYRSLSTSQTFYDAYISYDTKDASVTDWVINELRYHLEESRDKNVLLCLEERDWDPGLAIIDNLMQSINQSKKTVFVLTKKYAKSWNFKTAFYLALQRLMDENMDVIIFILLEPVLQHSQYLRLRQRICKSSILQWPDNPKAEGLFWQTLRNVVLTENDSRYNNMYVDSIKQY
Summary of the method: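 Freshly isolated human PBMC from venipuncture blood (informed consent), 10^5 cells/well, stimulated 16 h with graded concentrations of compound. Supernatants collected by centrifugation and cytokines quantified in duplicate with a multiplexed cytokine/chemokine magnetic bead array.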

Chain of Toll-like receptor 3 (Homo sapiens) (O15455 whole entry): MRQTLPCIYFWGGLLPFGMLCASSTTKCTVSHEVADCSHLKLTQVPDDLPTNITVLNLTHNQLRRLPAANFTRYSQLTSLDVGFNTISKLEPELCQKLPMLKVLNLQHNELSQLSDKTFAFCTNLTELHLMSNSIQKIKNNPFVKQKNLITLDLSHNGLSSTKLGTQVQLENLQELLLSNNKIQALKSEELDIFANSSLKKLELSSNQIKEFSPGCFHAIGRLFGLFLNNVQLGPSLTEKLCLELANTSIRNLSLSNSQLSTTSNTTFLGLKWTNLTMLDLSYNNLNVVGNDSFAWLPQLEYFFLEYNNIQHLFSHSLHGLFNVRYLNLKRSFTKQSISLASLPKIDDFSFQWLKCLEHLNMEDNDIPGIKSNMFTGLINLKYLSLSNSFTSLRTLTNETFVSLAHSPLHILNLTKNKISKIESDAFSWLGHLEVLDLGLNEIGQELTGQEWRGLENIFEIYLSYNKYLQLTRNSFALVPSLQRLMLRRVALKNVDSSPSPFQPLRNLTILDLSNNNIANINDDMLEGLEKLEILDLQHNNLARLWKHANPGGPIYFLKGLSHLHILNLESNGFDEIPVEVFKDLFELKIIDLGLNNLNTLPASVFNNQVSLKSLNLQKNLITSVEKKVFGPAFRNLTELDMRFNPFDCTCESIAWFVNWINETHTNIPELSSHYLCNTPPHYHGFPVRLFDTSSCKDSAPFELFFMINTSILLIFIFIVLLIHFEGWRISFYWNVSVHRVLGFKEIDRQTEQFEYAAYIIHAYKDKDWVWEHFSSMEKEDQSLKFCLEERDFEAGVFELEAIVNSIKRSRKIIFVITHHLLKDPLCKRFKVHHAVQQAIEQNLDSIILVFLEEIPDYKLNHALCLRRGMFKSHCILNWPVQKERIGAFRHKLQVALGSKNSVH

With `CCCCNc1cc(-c2ccccc2)nc(N)n1` the Activity [1] was “inactive”, the Activity [2] was “inactive” and the Activity [3] was “inactive”.
`CCCCNc1nc(N)nc(C)c1I` was tested, and the Activity [1] was “inactive”, the Activity [2] was “inactive” and the Activity [3] was “Active”.
In the case of `CCCCNc1nc(N)nc(C)c1CCCCN`, the Activity [1] is reported as “inactive”, the Activity [2] is reported as “inactive” and the Activity [3] is reported as “Active”.
`CCCCNc1nc(N)nc(-c2ccccc2)c1CCCCN` was tested, and the Activity [1] was “inactive”, the Activity [2] was “inactive” and the Activity [3] was “inactive”.
`CCCCCn1c(N)nc2c(C)cccc21` was tested, and the Activity [1] was “inactive” and the Activity [2] was “inactive”.
